In ChEMBL document CHEMBL1124534, “Synthesis, mechanism of action, and biological evaluation of mitosenes” (1989):
≈ marks a conversion by molar mass, not a printed value.

Key:
[1] = tested on: A204; experiment: In vitro antitumor activity against A204 rhabdomyosarcoma tumor cell line was determined; type: functional; settings: Homo sapiens, read-out: ID50 (the source's name)
Method in brief: (§1)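 Cell growth inhibition in vitro measured by the PIT method, with mitomycin C as positive reference.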

[2] = tested on: L1210; experiment: In vitro antitumor activity against L1210 lymphocytic leukemia tumor cell line was determined; type: functional; settings: Mus musculus, read-out: ID50 (the source's name)
Method in brief: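 Inhibition of L1210 leukemia colony formation in vitro, with mitomycin C as positive reference.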

[3] = tested on: Mus musculus; experiment: Body wieght treated/body weight untreated controls of compound (6 mg/kg) was evaluated in vivo for antitumor activity against MAC 16 in female NMRI mice on day 12; type: functional
[4] = tested on: Mus musculus; experiment: Body wieght treated/body weight untreated controls of compound (6 mg/kg) was evaluated in vivo for antitumor activity against MAC 16 in female NMRI mice on day 4; type: functional
[5] = tested on: Mus musculus; experiment: Mean relative body weight change of treated / mean relative body weight change of control when compound (2 mg/kg/day) administered to inhibit growth of human tumor xenograft GXF 97 was reported at day 14 in nude mice; type: functional
[6] = tested on: Mus musculus; experiment: Mean relative body weight change of treated / mean relative body weight change of control when compound (2 mg/kg/day) administered to inhibit growth of human tumor xenograft GXF 97 was reported at day 28 in nude mice; type: functional
[7] = tested on: Mus musculus; experiment: Percentage change in body weight [(day 6 - day 1)/ day 1] for antitumor activity against P388 Leukemia in CD2 mice at fractioned dose treatment of 1 mg/kg; type: functional
Method in brief: (§2)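 Mouse P388 leukemia model. Drugs were given intraperitoneally, either as a single injection or once daily for 9 consecutive days (fractioned schedule). Outcomes were median survival time in days, %T/C, and % body weight change.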

[8] = tested on: Mus musculus; experiment: Percentage change in body weight [(day 6 - day 1)/ day 1] for antitumor activity against P388 Leukemia in CD2 mice at fractioned dose treatment of 3 mg/kg; type: functional; method in brief: as §2
[9] = tested on: Mus musculus; experiment: Percent change in body weight [(day 6 - day 1)/ day 1] when P388 Leukemic CD2 mice were treated with a compound (6 mg/Kg); type: functional
[10] = tested on: Mus musculus; experiment: Mean relative body weight change of treated / mean relative body weight change of control when compound (2 mg/kg/day) administered to inhibit growth of human tumor xenograft GXF 97 was reported at day 21 in nude mice; type: functional
[11] = tested on: Mus musculus; experiment: Median survival time in days for antitumor activity against P388 Leukemia in CD2 mice at a single dose treatment of 6 mg/kg; type: functional
Method in brief: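 P388 leukemia-bearing mice were given one intraperitoneal injection. The read-out was median survival time in days, reported alongside %T/C and % body weight change.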

[12] = tested on: Mus musculus; experiment: Median survival time in days for antitumor activity against P388 Leukemia in CD2 mice at fractioned dose treatment of 1 mg/kg; type: functional
Method in brief: (§3)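 P388 leukemia-bearing mice were dosed intraperitoneally once daily for 9 consecutive days (fractioned schedule). The read-out was median survival time in days, reported alongside %T/C and % body weight change.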

[13] = tested on: Mus musculus; experiment: Median survival time in days for antitumor activity against P388 Leukemia in CD2 mice at fractioned dose treatment of 3 mg/kg; type: functional; method in brief: as §3
[14] = tested on: Mus musculus; experiment: Percent inhibition of compound (50 mg/Kg) was evaluated in vivo for antitumor activity against MAC 13 in female NMRI mice on day 29; type: functional
Method in brief: (§4)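 MAC 13 in female NMRI mice. Drugs were given in arachis oil BP by ip route on day 2 or day 29. % inhibition was derived from treated/untreated control tumor weight (volume); a negative value indicates stimulation.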

[15] = tested on: Mus musculus; experiment: Percent inhibition of compound (6 mg/kg) was evaluated in vivo for antitumor activity against MAC 13 in female NMRI mice on day 2; type: functional; method in brief: as §4
[16] = tested on: Mus musculus; experiment: Percent T/C ([…]) for antitumor activity against P388 Leukemia in CD2 mice at a single dose treatment of 6 mg/kg; type: functional
Method in brief: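 P388 leukemia mice given a single intraperitoneal injection. Median survival time (days) and body weight change were recorded. %T/C was derived from the survival of treated versus control mice.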

[17] = tested on: Mus musculus; experiment: Percent T/C ([…]) for antitumor activity against P388 Leukemia in CD2 mice at fractioned dose treatment of 1 mg/kg; type: functional
Method in brief: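 P388 leukemia mice dosed intraperitoneally once daily for 9 consecutive days. Median survival time (days) and body weight change were recorded. %T/C was based on survival of treated versus control mice.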

[18] = tested on: Mus musculus; experiment: Percent T/C ([…]) for antitumor activity against P388 Leukemia in CD2 mice at fractioned dose treatment of 3 mg/kg; type: functional; method in brief: as §2
[19] = tested on: Mus musculus; experiment: Relative tumor size on day 28 was reported when compound (2 mg/kg/day) administered to inhibit growth of human tumor xenograft GXF 97 in nude mice; type: functional
Method in brief: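 GXF 97 human gastric xenograft grown subcutaneously in nude mice for 24 days, then mice randomized; treatment began 1 day later. Fractioned ip injections on days 1-4, or single iv injection on day 1; 4-5 mice per group. Tumor size from length and width; relative tumor size (% of controls) read at day 28.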

[20] = tested on: Mus musculus; experiment: Compound (40 mg/Kg) was evaluated in vivo for antitumor activity against MAC 16 in female NMRI mice on day 12 and ratio of tumor weight of treated to that of control was determined; type: functional
[21] = tested on: Mus musculus; experiment: Compound (40 mg/Kg) was evaluated in vivo for antitumor activity against MAC 16 in female NMRI mice on day 29 and ratio of tumor weight of treated to that of control was determined; type: functional
[22] = tested on: Mus musculus; experiment: Compound (6 mg/Kg) was evaluated in vivo for antitumor activity against MAC 16 in female NMRI mice on day 4 and ratio of tumor weight of treated to that of control was determined; type: functional
[23] = tested on: WiDr; experiment: In vitro antitumor activity against WiDr colon carcinoma tumor cell line was determined; type: functional; settings: Homo sapiens, read-out: ID50 (the source's name); method in brief: as §1
[24] = tested on: Mus musculus; experiment: Ability of administered compound (2 mg/kg/day) to inhibit growth of human tumor xenograft GXF 97 was assessed on day 14 in nude mice
[25] = tested on: Mus musculus; experiment: Ability of administered compound (2 mg/kg/day) to inhibit growth of human tumor xenograft GXF 97 was assessed on day 21 in nude mice
[26] = tested on: Mus musculus; experiment: Ability of intravenously administered compound (2 mg/kg, single dose) to inhibit growth of human tumor xenograft GXF 97 was assessed on day 28 in nude mice
[27] = tested on: Mus musculus; experiment: Compound (6 mg/Kg) was evaluated in vivo for antitumor activity against MAC 13 in female NMRI mice on day 2 and ratio of tumor weight of treated to that of control was determined

CO[C@@]12[C@H](COC(N)=O)C3=C(C(=O)C(C)=C(N)C3=O)N1C[C@@H]1N[C@@H]12 [MITOMYCIN]
IC50 [1]: 0.02 µg/mL (≈ 0.0598 µM)
IC50 [2]: 0.031 µg/mL (≈ 0.0927 µM)
BW [3]: 96%
BW [4]: 106%
BWC [5]: 108.9%
BWC [6]: 108.4%
BWC [7]: -5.4%
BWC [8]: -8%
BWC [9]: -18.1%
BWC [10]: 108.5%
MST [11]: 21 days
MST [12]: 34 days
MST [13]: 21 days
I [14]: 92.6%
I [15]: 88.4%
T/C [16]: 191%
T/C [17]: 309%
T/C [18]: 191%
Relative TS [19]: 17%
T/C [20]: 81%
T/C [21]: 7.4%
T/C [22]: 60%
IC50 [23]: 0.031 µg/mL (≈ 0.0927 µM)
T/C [24]: 9.9%
T/C [25]: 4.1%
T/C [26]: 2.6%
T/C [27]: 11.6%
